In brackets after ≈: the same amount, converted by molar mass. Where two headings read alike, the source gives them in different places.
Experiments:
B. subtilis 168 cells = assay: Bright-field microscopy of cell morphology; assay type: cell-based, Bacillus subtilis; settings: B. subtilis 168, bright-field microscopy, Figure 5A
B. subtilis 168 = assay: Cell lytic assay; assay type: cell-based, Bacillus subtilis; settings: B. subtilis 168, LB, 4× MIC, OD600 at 37 °C, n = 3, Figure 5B
How it was run: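 B. subtilis 168 cultures exposed to test compounds or reference antibiotics to tell lysis from growth arrest. Triplicate experiments (n = 3); values plotted as means with standard deviation (s.d.).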

## complestatin
B. subtilis 168 cells
  growth morphology of treated cells: extended and twisted phenotype
B. subtilis 168
  bacteriostatic or lytic action: bacteriostatic
M. tuberculosis H37Ra
  MIC: >128 µg/mL

## corbomycin
B. subtilis 168 cells
  growth morphology of treated cells: extended and twisted phenotype
B. subtilis 168
  bacteriostatic or lytic action: bacteriostatic

## CN[C@H](CC(C)C)C(=O)N[C@H]1C(=O)N[C@@H](CC(N)=O)C(=O)N[C@H]2C(=O)N[C@H]3C(=O)N[C@H](C(=O)N[C@H](C(=O)O)c4cc(O)cc(O)c4-c4cc3ccc4O)[C@H](O)c3ccc(c(Cl)c3)Oc3cc2cc(c3O[C@@H]2O[C@H](CO)[C@@H](O)[C@H](O)[C@H]2O[C@H]2C[C@](C)(N)[C@H](O)[C@H](C)O2)Oc2ccc(cc2Cl)[C@H]1O [vancomycin]
M. tuberculosis H37Ra; H37Ra
  MIC: 2 µg/mL (≈ 1.38 µM)

Source: article PMC9136965 (ACS Central Science, 2022)
